# Measurements published in ChEMBL document CHEMBL2177085 (J Med Chem, 2012).
# Tests used:
# [1] = molecular target: Protein kinase C iota type (Homo sapiens) (UniProt P41743); test: Inhibition of PKCiota assessed as enzyme residual activity at 10 uM relative to untreated control
# Method in brief: (§1)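 Residual kinase activity at 10 μM compound, determined by a commercial kinase profiling service (Millipore) across 15 kinases of different classes. Each compound tested in duplicate.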
# [2] = molecular target: Angiopoietin-1 receptor (Homo sapiens) (UniProt Q02763); test: Inhibition of TIE2 assessed as enzyme residual activity at 10 uM relative to untreated control; method in brief: as §1
# [3] = molecular target: T1, Glycogen synthase kinase-3 beta (Homo sapiens, UniProt P49841); test: Inhibition of GSK3beta assessed as enzyme residual activity at 10 uM relative to untreated control; method in brief: as §1
# Target sequence in this assay (P49841 whole entry, looked up): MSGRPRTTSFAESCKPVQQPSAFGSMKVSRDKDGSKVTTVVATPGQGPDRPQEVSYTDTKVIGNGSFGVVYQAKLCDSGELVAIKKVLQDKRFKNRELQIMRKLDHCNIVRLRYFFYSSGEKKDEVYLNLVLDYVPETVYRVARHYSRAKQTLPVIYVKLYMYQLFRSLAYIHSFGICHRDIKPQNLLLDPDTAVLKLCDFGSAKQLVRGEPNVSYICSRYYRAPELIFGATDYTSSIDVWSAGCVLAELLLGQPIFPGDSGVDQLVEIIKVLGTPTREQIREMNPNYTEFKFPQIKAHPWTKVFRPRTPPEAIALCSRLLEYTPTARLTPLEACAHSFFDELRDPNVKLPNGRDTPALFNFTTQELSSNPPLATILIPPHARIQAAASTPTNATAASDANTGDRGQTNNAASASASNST
# [4] = test system: MKN-45; test: Induction of apoptosis in human MKN45 assessed as accumulation at subG1 phase at 1 uM incubated for 7 days by flow cytometry (reference value: 10.9 +/- 3.2%); assay type: functional
# [5] = molecular target: Protein kinase C epsilon type (Homo sapiens) (UniProt Q02156); test: Inhibition of PKCepsilon assessed as enzyme residual activity at 10 uM relative to untreated control; method in brief: as §1
# [6] = test system: MOLM-14; test: Cytotoxic activity against human MOLM14 cells assessed as cell viability at 1 uM incubated for 3 days by MTT assay; assay type: functional; settings: MOLM-14, 72 h, read-out: Activity
# Method in brief: (§2)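 MTT viability: exponentially growing cells, 10 000 viable cells/well in RPMI plated overnight, then exposed to test compounds for 3 days (HT-29, Molm-14) or 5 days (Mkn-45) at 37 °C, 5% CO2. MTT added for 4 h, then SDS/HCl solubilization overnight and absorbance read at 562 nm. Viability is expressed relative to untreated cells (100%). Triplicate.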
# [7] = Inhibition of angiogenesis in chick embryo model assessed as reduction in vessel growth at 26 nM incubated for 24 hrs; assay type: functional, Gallus gallus
# Method in brief: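 White leghorn eggs incubated at 37.5 °C, 62% humidity. At 70 h, albumen removed and shell windowed. From 75 h, 15 agarose pellets (from a 26 mM DMSO stock in 2% agarose; final concentration 26 nM) placed on the area vasculosa.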
# [8] = test system: MKN-45; test: Cytotoxic activity against human MKN45 cells assessed as cell viability at 1 uM incubated for 5 days by MTT assay; assay type: functional; settings: MKN-45, 120 h, read-out: Activity; method in brief: as §2
# [9] = molecular target: Receptor-type tyrosine-protein kinase FLT3 (Homo sapiens) (UniProt P36888); test: Inhibition of FLT3 assessed as enzyme residual activity at 10 uM relative to untreated control; method in brief: as §1
# [10] = test system: MKN-45; test: Cytotoxic activity against human MKN45 cells assessed as cell viability at 10 uM incubated for 5 days by MTT assay; assay type: functional; settings: MKN-45, 120 h, read-out: Activity; method in brief: as §2
# [11] = molecular target: CDK6/cyclin D3 (Homo sapiens) (UniProt P30281+Q00534); test: Inhibition of CDK6/cyclinD3 assessed as enzyme residual activity at 10 uM relative to untreated control; assay type: protein-complex assay; method in brief: as §1
# [12] = molecular target: Hepatocyte growth factor receptor (Homo sapiens) (UniProt P08581); test: Inhibition of MET assessed as enzyme residual activity at 10 uM relative to untreated control; method in brief: as §1
# [13] = molecular target: Vascular endothelial growth factor receptor 2 (Homo sapiens, UniProt P35968); test: Inhibition of VEGFR2 assessed as enzyme residual activity at 10 uM relative to untreated control; method in brief: as §1
# [14] = molecular target: Protein kinase C alpha type (Homo sapiens) (UniProt P17252); test: Inhibition of PKCalpha assessed as enzyme residual activity at 10 uM relative to untreated control; method in brief: as §1
# [15] = test system: MOLM-14; test: Cytotoxic activity against human MOLM14 cells assessed as cell viability at 0.5 uM incubated for 3 days by MTT assay; assay type: functional; settings: MOLM-14, 72 h, read-out: Activity; method in brief: as §2
# [16] = molecular target: Cyclin-dependent kinase 1/cyclin B1 (Homo sapiens) (UniProt P06493+P14635); test: Inhibition of CDK1/cyclinB assessed as enzyme residual activity at 10 uM relative to untreated control; assay type: protein-complex assay; method in brief: as §1
# [17] = molecular target: T1, Glycogen synthase kinase-3 beta; test: Inhibition of GSK3beta
# Method in brief: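 IC50 determined by a commercial kinase profiling service (Millipore IC50 Profiler); duplicate testing.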
# Target sequence in this assay (P49841 whole entry): as the sequence (P49841 whole entry, looked up) above
# [18] = test system: MKN-45; test: Induction of apoptosis in human MKN45 assessed as accumulation at subG1 phase at 5 uM incubated for 7 days by flow cytometry (reference value: 10.9 +/- 3.2%); assay type: functional
# [19] = test system: MOLM-14; test: Cytotoxic activity against human MOLM14 cells assessed as cell viability at 50 uM incubated for 3 days by MTT assay; assay type: functional; settings: MOLM-14, 72 h, read-out: Activity; method in brief: as §2
# [20] = test system: MKN-45; test: Induction of apoptosis in human MKN45 assessed as accumulation at subG1 phase at 15 uM incubated for 7 days by flow cytometry (reference value: 10.9 +/- 3.2%); assay type: functional
# [21] = molecular target: Platelet-derived growth factor receptor beta (Homo sapiens) (UniProt P09619); test: Inhibition of PDGFRbeta assessed as enzyme residual activity at 10 uM relative to untreated control; method in brief: as §1
# [22] = test system: HUVEC; test: Induction of apoptosis in human HUVEC assessed as accumulation at subG1 phase at 2.6 uM incubated for 4 days by flow cytometry (reference value: 15.4 +/- 1.5%); assay type: functional
# [23] = test system: MKN-45; test: Cytotoxic activity against human MKN45 cells assessed as cell viability at 20 uM incubated for 5 days by MTT assay; assay type: functional; settings: MKN-45, 120 h, read-out: Activity; method in brief: as §2
# Chain of Receptor-type tyrosine-protein kinase FLT3 (Homo sapiens) (P36888 whole entry): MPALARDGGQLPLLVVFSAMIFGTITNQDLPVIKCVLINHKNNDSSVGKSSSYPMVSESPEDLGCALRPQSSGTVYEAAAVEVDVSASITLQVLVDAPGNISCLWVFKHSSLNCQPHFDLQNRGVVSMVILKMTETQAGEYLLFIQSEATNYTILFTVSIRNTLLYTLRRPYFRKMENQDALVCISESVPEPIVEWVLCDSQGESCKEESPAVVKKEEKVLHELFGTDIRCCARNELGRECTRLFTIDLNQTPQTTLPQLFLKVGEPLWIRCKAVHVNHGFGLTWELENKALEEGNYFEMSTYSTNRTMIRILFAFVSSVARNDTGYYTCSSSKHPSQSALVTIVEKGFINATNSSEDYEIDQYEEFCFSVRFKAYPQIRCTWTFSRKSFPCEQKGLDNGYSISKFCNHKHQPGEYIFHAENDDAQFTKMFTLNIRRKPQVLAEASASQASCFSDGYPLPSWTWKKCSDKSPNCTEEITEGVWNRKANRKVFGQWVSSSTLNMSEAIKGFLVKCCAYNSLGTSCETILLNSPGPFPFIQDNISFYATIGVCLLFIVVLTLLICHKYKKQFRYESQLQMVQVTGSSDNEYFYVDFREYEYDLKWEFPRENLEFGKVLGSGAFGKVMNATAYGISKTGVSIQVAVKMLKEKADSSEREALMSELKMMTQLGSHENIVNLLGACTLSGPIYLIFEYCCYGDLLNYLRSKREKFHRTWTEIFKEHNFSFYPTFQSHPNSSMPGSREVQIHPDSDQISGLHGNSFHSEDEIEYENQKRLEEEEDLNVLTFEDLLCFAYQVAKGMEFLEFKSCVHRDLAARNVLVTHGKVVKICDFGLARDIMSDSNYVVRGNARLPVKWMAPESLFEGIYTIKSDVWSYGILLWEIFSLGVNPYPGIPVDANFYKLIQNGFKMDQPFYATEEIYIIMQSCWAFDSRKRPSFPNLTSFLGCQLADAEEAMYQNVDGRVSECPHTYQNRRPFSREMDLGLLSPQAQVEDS
# Chain of Protein kinase C epsilon type (Homo sapiens) (Q02156 whole entry): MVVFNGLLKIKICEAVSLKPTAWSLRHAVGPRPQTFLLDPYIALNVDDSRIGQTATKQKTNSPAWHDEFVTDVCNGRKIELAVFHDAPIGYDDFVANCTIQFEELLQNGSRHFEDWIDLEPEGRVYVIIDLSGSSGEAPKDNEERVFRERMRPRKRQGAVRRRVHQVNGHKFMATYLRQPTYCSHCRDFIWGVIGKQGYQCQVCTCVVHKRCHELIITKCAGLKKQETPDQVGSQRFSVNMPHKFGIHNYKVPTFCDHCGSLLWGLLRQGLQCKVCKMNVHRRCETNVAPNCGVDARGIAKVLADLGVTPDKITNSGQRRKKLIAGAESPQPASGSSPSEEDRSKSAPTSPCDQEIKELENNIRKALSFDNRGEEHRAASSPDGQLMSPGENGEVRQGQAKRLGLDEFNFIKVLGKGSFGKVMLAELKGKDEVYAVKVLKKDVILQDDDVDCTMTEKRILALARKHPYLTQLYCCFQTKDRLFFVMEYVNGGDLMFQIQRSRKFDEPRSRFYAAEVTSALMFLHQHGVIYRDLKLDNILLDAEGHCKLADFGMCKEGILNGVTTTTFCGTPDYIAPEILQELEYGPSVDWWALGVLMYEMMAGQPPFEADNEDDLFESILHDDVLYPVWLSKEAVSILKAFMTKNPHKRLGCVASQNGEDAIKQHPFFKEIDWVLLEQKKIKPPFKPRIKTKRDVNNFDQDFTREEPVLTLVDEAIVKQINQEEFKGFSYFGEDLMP
# Chain of Hepatocyte growth factor receptor (Homo sapiens) (P08581 whole entry): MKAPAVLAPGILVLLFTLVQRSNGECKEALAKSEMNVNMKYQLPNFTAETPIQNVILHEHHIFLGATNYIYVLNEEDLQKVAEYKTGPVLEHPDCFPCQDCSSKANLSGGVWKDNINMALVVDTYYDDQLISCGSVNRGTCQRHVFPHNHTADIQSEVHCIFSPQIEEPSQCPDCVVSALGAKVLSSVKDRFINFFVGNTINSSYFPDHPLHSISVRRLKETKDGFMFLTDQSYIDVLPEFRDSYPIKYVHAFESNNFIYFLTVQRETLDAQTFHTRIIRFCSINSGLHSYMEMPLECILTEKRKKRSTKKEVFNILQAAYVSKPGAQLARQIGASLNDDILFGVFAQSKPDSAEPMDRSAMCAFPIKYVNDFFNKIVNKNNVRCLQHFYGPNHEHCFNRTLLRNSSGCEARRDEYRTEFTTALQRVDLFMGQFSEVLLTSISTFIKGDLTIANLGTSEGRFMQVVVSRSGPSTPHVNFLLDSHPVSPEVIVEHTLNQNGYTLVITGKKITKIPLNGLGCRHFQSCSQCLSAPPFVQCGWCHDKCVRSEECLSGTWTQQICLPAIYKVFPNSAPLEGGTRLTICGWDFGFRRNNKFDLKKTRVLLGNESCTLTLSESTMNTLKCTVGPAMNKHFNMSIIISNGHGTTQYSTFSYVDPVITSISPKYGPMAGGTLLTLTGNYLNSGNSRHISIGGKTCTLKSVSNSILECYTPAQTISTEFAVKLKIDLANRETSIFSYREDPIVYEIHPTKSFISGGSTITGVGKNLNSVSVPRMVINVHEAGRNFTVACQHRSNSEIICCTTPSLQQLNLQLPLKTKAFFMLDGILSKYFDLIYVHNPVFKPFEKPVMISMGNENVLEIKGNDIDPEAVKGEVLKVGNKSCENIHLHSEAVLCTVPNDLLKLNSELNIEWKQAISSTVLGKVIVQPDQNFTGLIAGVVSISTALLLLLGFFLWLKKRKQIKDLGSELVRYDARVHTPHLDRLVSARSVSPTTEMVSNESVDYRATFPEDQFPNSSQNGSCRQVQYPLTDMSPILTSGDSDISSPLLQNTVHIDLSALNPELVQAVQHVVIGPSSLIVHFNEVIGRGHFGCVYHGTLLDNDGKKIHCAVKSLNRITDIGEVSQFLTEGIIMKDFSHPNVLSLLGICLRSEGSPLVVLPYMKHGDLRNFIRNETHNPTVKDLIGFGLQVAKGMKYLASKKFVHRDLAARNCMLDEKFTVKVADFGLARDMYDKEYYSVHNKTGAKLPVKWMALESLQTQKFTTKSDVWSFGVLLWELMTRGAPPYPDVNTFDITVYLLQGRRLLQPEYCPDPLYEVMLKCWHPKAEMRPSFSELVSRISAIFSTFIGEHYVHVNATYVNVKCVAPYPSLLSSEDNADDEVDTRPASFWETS
# Chain of Platelet-derived growth factor receptor beta (Homo sapiens) (P09619 whole entry): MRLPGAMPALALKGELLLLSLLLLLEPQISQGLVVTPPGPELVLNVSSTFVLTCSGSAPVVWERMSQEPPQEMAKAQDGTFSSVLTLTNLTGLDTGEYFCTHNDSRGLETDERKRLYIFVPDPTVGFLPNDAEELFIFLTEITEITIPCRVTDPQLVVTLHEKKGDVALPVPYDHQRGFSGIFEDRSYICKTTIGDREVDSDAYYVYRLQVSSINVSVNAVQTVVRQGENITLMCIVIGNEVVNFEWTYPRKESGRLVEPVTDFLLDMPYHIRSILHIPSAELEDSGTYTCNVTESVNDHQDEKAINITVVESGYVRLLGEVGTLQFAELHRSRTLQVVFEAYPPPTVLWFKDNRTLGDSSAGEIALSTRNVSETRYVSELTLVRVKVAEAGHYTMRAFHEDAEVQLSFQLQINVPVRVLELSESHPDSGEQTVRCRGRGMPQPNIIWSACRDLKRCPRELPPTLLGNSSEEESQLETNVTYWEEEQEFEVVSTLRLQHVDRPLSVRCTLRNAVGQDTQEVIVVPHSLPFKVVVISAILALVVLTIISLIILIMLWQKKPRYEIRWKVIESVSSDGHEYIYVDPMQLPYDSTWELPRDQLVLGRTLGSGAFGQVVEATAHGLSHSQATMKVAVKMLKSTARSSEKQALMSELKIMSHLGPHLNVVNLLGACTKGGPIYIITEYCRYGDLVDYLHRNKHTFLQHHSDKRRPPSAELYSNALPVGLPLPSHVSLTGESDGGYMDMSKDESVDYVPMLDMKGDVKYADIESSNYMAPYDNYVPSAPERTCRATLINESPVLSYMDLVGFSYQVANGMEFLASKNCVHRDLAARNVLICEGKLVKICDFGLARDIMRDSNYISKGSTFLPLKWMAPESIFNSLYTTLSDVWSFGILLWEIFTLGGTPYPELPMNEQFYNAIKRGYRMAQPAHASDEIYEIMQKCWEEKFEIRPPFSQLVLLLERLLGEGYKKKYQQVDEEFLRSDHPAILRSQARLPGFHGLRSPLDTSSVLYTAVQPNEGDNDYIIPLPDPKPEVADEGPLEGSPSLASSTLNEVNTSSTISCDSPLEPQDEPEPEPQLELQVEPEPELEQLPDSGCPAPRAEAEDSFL
smiles,measurement,setting,value
COc1cc(C2=C(c3c[nH]c4cnccc34)C(=O)NC2=O)cc(OC)c1OC,Activity,[1],99%
same,Activity,[2],116%
same,Activity,[3],2%
same,Activity,[4],12.8%
same,Activity,[5],75%
same,viability at 1 µM,[6],54.2%
same,inhibition (INH),[7],32%
same,viability at 1 µM,[8],107%
same,Activity,[9],0%
same,viability at 10 µM,[10],108%
same,Activity,[11],103%
same,Activity,[12],83%
same,Activity,[13],1%
same,Activity,[14],80%
same,viability at 0.5 µM,[15],73.4%
same,Activity,[16],80%
same,IC50,[17],9 nM
same,Activity,[18],15.8%
same,viability at 50 µM,[19],2.4%
same,Activity,[20],22.9%
same,Activity,[21],106%
same,Activity,[22],66.3%
same,viability at 20 µM,[23],101%
